According to ChEMBL document CHEMBL4689842, “EUbOPEN Chemogenomics Library wave 1” (2021):
Where “and” joins values, the source holds several entries; their conditions need not be identical. Equal entries are not always repeated.

Tested on: HEK-293T
Assay: Multiplex assay against HEK293T;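 for Population Tubulin-Different-Phenotype (%): share of the cells with healthy nuclei that show this phenotype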
Assay type: toxicity, cell-based
Details: human
In short: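 Live cells carried four stains from seeding: Hoechst33342, BioTracker Green Microtubule Cytoskeleton Dye, MitoTracker Red and Annexin V Alexa Fluor 680. They were imaged on a CQ1 microscope at 37°C and 5% CO2 after compound addition. Using CellPathfinder machine-learning gating, cells were split into Hoechst high-intensity objects or normal cells, normal cells into healthy, pyknosed or fragmented nuclei, and pyknosed cells into mitotic or apoptotic; tubulin, mitochondrial-mass and membrane-permeability phenotypes are per cents of healthy-nucleus cells.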

[1] = 12 h, 1 µM, compound concentration 1 uM, replicate 1
[2] = 12 h, 1 µM, compound concentration 1 uM, replicate 2
[3] = 12 h, 10 µM, compound concentration 10 uM, replicate 1
[4] = 12 h, 10 µM, compound concentration 10 uM, replicate 2
[5] = 24 h, 1 µM, compound concentration 1 uM, replicate 1
[6] = 24 h, 1 µM, compound concentration 1 uM, replicate 2
[7] = 24 h, 10 µM, compound concentration 10 uM, replicate 1
[8] = 24 h, 10 µM, compound concentration 10 uM, replicate 2
[9] = 48 h, 1 µM, compound concentration 1 uM, replicate 1
[10] = 48 h, 1 µM, compound concentration 1 uM, replicate 2
[11] = 48 h, 10 µM, compound concentration 10 uM, replicate 1
[12] = 48 h, 10 µM, compound concentration 10 uM, replicate 2

With `Cc1cccc(CN2CCN(C(c3ccccc3)c3ccc(Cl)cc3)CC2)c1.Cl.Cl` (stereo unspecified) the “Population Apoptotic (%)” value [1] was 52%, the “Population Fragmented Nuclei (%)” value [1] was 13% and the “Population Healthy Nuclei (%)” value [1] was 25%. For the same molecule, the “Population Hoechst High Intensity Objects (%)” value [1] was 19%, the “Population Membrane Permeable-Phenotype (%)” value [1] was 0% and the “Population Mitochondria Different-Phenotype (%)” value [1] was 73%. The “Population Mitotic Cells (%)” value [1] was 47%, the “Population Normal (%)” value [1] was 80% and the “Population Pyknosed Nuclei (%)” value [1] was 60%. The “Population Tubulin-Different-Phenotype (%)” value [1] was 39%, the “Total Cell Count” value [1] was 198 and the “Population Apoptotic (%)” value [2] was 9%. For the same molecule, the “Population Fragmented Nuclei (%)” value [2] was 6%, the “Population Healthy Nuclei (%)” value [2] was 48% and the “Population Hoechst High Intensity Objects (%)” value [2] was 3%. For the same molecule, the “Population Membrane Permeable-Phenotype (%)” value [2] was 10%, the “Population Mitochondria Different-Phenotype (%)” value [2] was 25% and the “Population Mitotic Cells (%)” value [2] was 90%. The “Population Normal (%)” value [2] was 96%, the “Population Pyknosed Nuclei (%)” value [2] was 44% and the “Population Tubulin-Different-Phenotype (%)” value [2] was 18%. The “Total Cell Count” value [2] was 170, the “Population Apoptotic (%)” value [3] was 69% and the “Population Fragmented Nuclei (%)” value [3] was 10%. For the same molecule, the “Population Healthy Nuclei (%)” value [3] was 40%, the “Population Hoechst High Intensity Objects (%)” value [3] was 16% and the “Population Membrane Permeable-Phenotype (%)” value [3] was 3%. The “Population Mitochondria Different-Phenotype (%)” value [3] was 96%, the “Population Mitotic Cells (%)” value [3] was 30% and the “Population Normal (%)” value [3] was 83%. For the same molecule, the “Population Pyknosed Nuclei (%)” value [3] was 49%, the “Population Tubulin-Different-Phenotype (%)” value [3] was 85% and the “Total Cell Count” value [3] was 255. The “Population Apoptotic (%)” value [4] was 42%, the “Population Fragmented Nuclei (%)” value [4] was 8% and the “Population Healthy Nuclei (%)” value [4] was 38%. The “Population Hoechst High Intensity Objects (%)” value [4] was 3%, the “Population Membrane Permeable-Phenotype (%)” value [4] was 6% and the “Population Mitochondria Different-Phenotype (%)” value [4] was 73%. The “Population Mitotic Cells (%)” value [4] was 57%, the “Population Normal (%)” value [4] was 96% and the “Population Pyknosed Nuclei (%)” value [4] was 53%. The “Population Tubulin-Different-Phenotype (%)” value [4] was 69%, the “Total Cell Count” value [4] was 206 and the “Population Apoptotic (%)” value [5] was 51%. For the same molecule, the “Population Fragmented Nuclei (%)” value [5] was 11%, the “Population Healthy Nuclei (%)” value [5] was 33% and the “Population Hoechst High Intensity Objects (%)” value [5] was 17%. For the same molecule, the “Population Membrane Permeable-Phenotype (%)” value [5] was 1%, the “Population Mitochondria Different-Phenotype (%)” value [5] was 73% and the “Population Mitotic Cells (%)” value [5] was 48%. For the same molecule, the “Population Normal (%)” value [5] was 82%, the “Population Pyknosed Nuclei (%)” value [5] was 55% and the “Population Tubulin-Different-Phenotype (%)” value [5] was 43%. The “Total Cell Count” value [5] was 204, the “Population Apoptotic (%)” value [6] was 10% and the “Population Fragmented Nuclei (%)” value [6] was 6%. For the same molecule, the “Population Healthy Nuclei (%)” value [6] was 66%, the “Population Hoechst High Intensity Objects (%)” value [6] was 4% and the “Population Membrane Permeable-Phenotype (%)” value [6] was 7%. The “Population Mitochondria Different-Phenotype (%)” value [6] was 26%, the “Population Mitotic Cells (%)” value [6] was 89% and the “Population Normal (%)” value [6] was 95%. The “Population Pyknosed Nuclei (%)” value [6] was 26%, the “Population Tubulin-Different-Phenotype (%)” value [6] was 33% and the “Total Cell Count” value [6] was 221. For the same molecule, the “Population Apoptotic (%)” value [7] was 75%, the “Population Fragmented Nuclei (%)” value [7] was 11% and the “Population Healthy Nuclei (%)” value [7] was 41%. The “Population Hoechst High Intensity Objects (%)” value [7] was 15%, the “Population Membrane Permeable-Phenotype (%)” value [7] was 0% and the “Population Mitochondria Different-Phenotype (%)” value [7] was 96%. The “Population Mitotic Cells (%)” value [7] was 24%, the “Population Normal (%)” value [7] was 84% and the “Population Pyknosed Nuclei (%)” value [7] was 46%. For the same molecule, the “Population Tubulin-Different-Phenotype (%)” value [7] was 87%, the “Total Cell Count” value [7] was 274 and the “Population Apoptotic (%)” value [8] was 59%. The “Population Fragmented Nuclei (%)” value [8] was 6%, the “Population Healthy Nuclei (%)” value [8] was 56% and the “Population Hoechst High Intensity Objects (%)” value [8] was 3%. The “Population Membrane Permeable-Phenotype (%)” value [8] was 6%, the “Population Mitochondria Different-Phenotype (%)” value [8] was 87% and the “Population Mitotic Cells (%)” value [8] was 40%. For the same molecule, the “Population Normal (%)” value [8] was 96%, the “Population Pyknosed Nuclei (%)” value [8] was 37% and the “Population Tubulin-Different-Phenotype (%)” value [8] was 81%. For the same molecule, the “Total Cell Count” value [8] was 246, the “Population Apoptotic (%)” value [9] was 49% and the “Population Fragmented Nuclei (%)” value [9] was 18%. For the same molecule, the “Population Healthy Nuclei (%)” value [9] was 34%, the “Population Hoechst High Intensity Objects (%)” value [9] was 17% and the “Population Membrane Permeable-Phenotype (%)” value [9] was 2%. For the same molecule, the “Population Mitochondria Different-Phenotype (%)” value [9] was 47%, the “Population Mitotic Cells (%)” value [9] was 50% and the “Population Normal (%)” value [9] was 82%. For the same molecule, the “Population Pyknosed Nuclei (%)” value [9] was 47%, the “Population Tubulin-Different-Phenotype (%)” value [9] was 34% and the “Total Cell Count” value [9] was 244. For the same molecule, the “Population Apoptotic (%)” value [10] was 15%, the “Population Fragmented Nuclei (%)” value [10] was 10% and the “Population Healthy Nuclei (%)” value [10] was 75%. The “Population Hoechst High Intensity Objects (%)” value [10] was 4%, the “Population Membrane Permeable-Phenotype (%)” value [10] was 5% and the “Population Mitochondria Different-Phenotype (%)” value [10] was 7%. For the same molecule, the “Population Mitotic Cells (%)” value [10] was 84%, the “Population Normal (%)” value [10] was 95% and the “Population Pyknosed Nuclei (%)” value [10] was 13%. The “Population Tubulin-Different-Phenotype (%)” value [10] was 20%, the “Total Cell Count” value [10] was 397 and the “Population Apoptotic (%)” value [11] was 61%. For the same molecule, the “Population Fragmented Nuclei (%)” value [11] was 13%, the “Population Healthy Nuclei (%)” value [11] was 55% and the “Population Hoechst High Intensity Objects (%)” value [11] was 12%. The “Population Membrane Permeable-Phenotype (%)” value [11] was 2%, the “Population Mitochondria Different-Phenotype (%)” value [11] was 89% and the “Population Mitotic Cells (%)” value [11] was 38%. For the same molecule, the “Population Normal (%)” value [11] was 87%, the “Population Pyknosed Nuclei (%)” value [11] was 31% and the “Population Tubulin-Different-Phenotype (%)” value [11] was 83%. For the same molecule, the “Total Cell Count” value [11] was 309, the “Population Apoptotic (%)” value [12] was 44% and the “Population Fragmented Nuclei (%)” value [12] was 7%. For the same molecule, the “Population Healthy Nuclei (%)” value [12] was 68%, the “Population Hoechst High Intensity Objects (%)” value [12] was 4% and the “Population Membrane Permeable-Phenotype (%)” value [12] was 4%. For the same molecule, the “Population Mitochondria Different-Phenotype (%)” value [12] was 67%, the “Population Mitotic Cells (%)” value [12] was 55% and the “Population Normal (%)” value [12] was 95%. The “Population Pyknosed Nuclei (%)” value [12] was 24%, the “Population Tubulin-Different-Phenotype (%)” value [12] was 71% and the “Total Cell Count” value [12] was 355.
`CN(c1ccccc1CNc1nc(Nc2ccc3c(c2)CC(=O)N3)ncc1C(F)(F)F)S(C)(=O)=O` was tested, and the “Population Apoptotic (%)” value [3] was 20% and 22%, the “Population Fragmented Nuclei (%)” value [3] was 24% and 17% and the “Population Healthy Nuclei (%)” value [3] was 40% and 71%. The “Population Hoechst High Intensity Objects (%)” value [3] was 21% and 10%, the “Population Membrane Permeable-Phenotype (%)” value [3] was 10% and the “Population Mitotic Cells (%)” value [3] was 80% and 77%. For the same molecule, the “Population Normal (%)” value [3] was 78% and 89%, the “Population Pyknosed Nuclei (%)” value [3] was 35% and the “Total Cell Count” value [3] was 538 and 612. For the same molecule, the “Population Apoptotic (%)” value [4] was 17%, the “Population Fragmented Nuclei (%)” value [4] was 3% and 5% and the “Population Healthy Nuclei (%)” value [4] was 85% and 90%. For the same molecule, the “Population Membrane Permeable-Phenotype (%)” value [4] was 5% and 1%, the “Population Mitochondria Different-Phenotype (%)” value [4] was 37% and the “Population Mitotic Cells (%)” value [4] was 82%. The “Population Normal (%)” value [4] was 92% and 97%, the “Population Pyknosed Nuclei (%)” value [4] was 10% and 4% and the “Total Cell Count” value [4] was 896 and 1228. For the same molecule, the “Population Apoptotic (%)” value [7] was 23% and 26%, the “Population Fragmented Nuclei (%)” value [7] was 24% and 15% and the “Population Healthy Nuclei (%)” value [7] was 40% and 78%. The “Population Hoechst High Intensity Objects (%)” value [7] was 17% and 10%, the “Population Membrane Permeable-Phenotype (%)” value [7] was 4% and 9% and the “Population Mitotic Cells (%)” value [7] was 76% and 73%. For the same molecule, the “Population Normal (%)” value [7] was 82% and 89%, the “Total Cell Count” value [7] was 531 and 582 and the “Population Apoptotic (%)” value [8] was 17% and 15%. The “Population Healthy Nuclei (%)” value [8] was 83%, the “Population Hoechst High Intensity Objects (%)” value [8] was 8% and 4% and the “Population Membrane Permeable-Phenotype (%)” value [8] was 3% and 2%. For the same molecule, the “Population Mitochondria Different-Phenotype (%)” value [8] was 41%, the “Population Mitotic Cells (%)” value [8] was 82% and 84% and the “Population Normal (%)” value [8] was 91% and 95%. For the same molecule, the “Total Cell Count” value [8] was 898 and 1570.
